Results from ChEMBL document CHEMBL1143036, “Potential anti-inflammatory actions of the elmiric (lipoamino) acids” (2007).
Active and inactive are the calls of the source. The calls are words filed in the database; no cut-off is given here.

Columns and labels:
RAW264.7 [1] = assay: Antiproliferative activity against LPS-induced mouse RAW264.7 cells assessed as number of cells at 10 uM after 48 hrs; assay type: functional
How it was run: (§1)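 RAW264.7 mouse macrophages were seeded at 500 cells/well and held 24 h at 37°C in 5% CO2. Compound was added (n=4 wells), then LPS solution (1 ug/ml) 1 h later, followed by 48 h incubation. Cell number was read as ATP luminescence (CellTiter-Glo), which is linear with cell count. Values are four-well means, […].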

RAW264.7 [2] = assay: Antiproliferative activity against LPS-induced mouse RAW264.7 cells assessed as number of cells at 0.1 uM after 48 hrs; assay type: functional; how it was run: as §1
RAW264.7 [3] = assay: Antiproliferative activity against LPS-induced mouse RAW264.7 cells assessed as number of cells at 1 uM after 48 hrs; assay type: functional; how it was run: as §1
RAW264.7 [4] = assay: Ratio of iPGJ2 to iPGE in LPS-induced mouse RAW264.7 cells at 1 uM by ELISA; assay type: functional
How it was run: (§2)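 RAW cells were seeded at 20,000/well and cultured 20 h at 37°C in 5% CO2, then washed and placed in serum-free RPMI. Compounds were added in DMSO at 1 or 10 uM final (N=3). LPS solution (1 ug/ml) was added 30 min later, with a further 2 h incubation. Centrifuged media were assayed by enzyme immunoassay for immunoreactive PGE and PGJ2 (pg/ml); the ratio is iPGJ/iPGE.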

RAW264.7 [5] = assay: Effect on iPGE2 level in LPS-induced mouse RAW264.7 cells at 10 uM by ELISA; assay type: functional; how it was run: as §2
RAW264.7 [6] = assay: Ratio of iPGJ2 to iPGE in LPS-induced mouse RAW264.7 cells at 10 uM by ELISA; assay type: functional; how it was run: as §2
RAW264.7 [7] = assay: Effect on iPGJ2 level in LPS-induced mouse RAW264.7 cells at 1 uM by ELISA; assay type: functional; how it was run: as §2
RAW264.7 [8] = assay: Effect on iPGE2 level in LPS-induced mouse RAW264.7 cells at 1 uM by ELISA; assay type: functional; how it was run: as §2
Mus musculus [9] = assay: Reduction of phorbol ester-induced ear edema in CD1 mouse assessed as ear thickness at 200 ug/ear; assay type: functional; set-up: scale not given: the % may be the effect or the level left
How it was run: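 Male CD-1 mice (34–40 g), topically dosed at 200 ug/ear in 10 ul acetone on the ipsilateral ear, with acetone alone on the contralateral ear. Phorbol ester was the edema inducer. Ear thickness was read by digital micrometer and expressed as the ipsilateral minus contralateral difference in microns. N = 8; paired t-test against vehicle.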

RAW264.7 [10] = assay: Effect on iPGJ2 level in LPS-induced mouse RAW264.7 cells at 10 uM by ELISA; assay type: functional; how it was run: as §2
Mus musculus [11] = assay: Reduction of phorbol ester-induced ear edema in CD1 mouse assessed as ear thickness; assay type: functional, organism-based

| Compound | Cell number (RAW264.7 [1]) | Activity (RAW264.7 [2]) | Cell number (RAW264.7 [3]) | Ratio (RAW264.7 [4]) | Activity (RAW264.7 [5]) [pg/mL] | Ratio (RAW264.7 [6]) | Activity (RAW264.7 [7]) [pg/mL] | Activity (RAW264.7 [8]) [pg/mL] | Activity (Mus musculus [9]) [%] | Activity (RAW264.7 [10]) [pg/mL] | Activity (Mus musculus [11]) |
| --- | --- | --- | --- | --- | --- | --- | --- | --- | --- | --- | --- |
| CCCCC/C=C\C/C=C\C/C=C\C/C=C\CCCCCC(=O)N[C@@H](C)C(=O)O | 618 | 4668 | 4415 | – | – | – | – | – | – | – | – |
| CCCCC/C=C\C/C=C\C/C=C\CCCCCCC(=O)N[C@@H](C)C(=O)O | 637 | 4326 | 4680 | – | – | – | – | – | – | – | – |
| CCCCC/C=C\C/C=C\CCCCCCCCCC(=O)N[C@@H](C)C(=O)O | 605 | 3641 | 4397 | – | – | – | – | – | – | – | – |
| CCCCC/C=C\C/C=C\C/C=C\CCCCCCC(=O)NCC(=O)O | 647 | 5486 | 5563 | – | – | – | – | – | – | – | – |
| CCCCC/C=C\C/C=C\C/C=C\C/C=C\CCCC(=O)NCC(=O)O [ARACHIDONOYL GLYCINE] | 591 | 5630 | 6156 | 147 | 425 | 229 | 40407 | 273 | 40 | 97830 | – |
| CCCCCCCCCCCCCCCC(=O)NCC(=O)O [PALMITOYL GLYCINE] | 5108 | 5120 | 5524 | 2 | 128 | 3 | 219 | 103 | – | 401 | – |
| CCCCCCCCCCCCCCCC(=O)N[C@@H](C)C(=O)O | 432 | 4541 | 4670 | 1 | 232 | 17 | 261 | 251 | – | – | – |
| CCCCC/C=C\C/C=C\CCCCCCCC(=O)NCC(=O)O [LINOLEOYL GLYCINE] | 713 | 5979 | 4595 | – | – | – | – | – | – | – | – |
| CCCCCCCCCCCCCCCCCC(=O)NCC(=O)O | – | – | – | 1 | 126 | 1 | 201 | 121 | – | 159 | – |
| CCCCC/C=C\C/C=C\C/C=C\CCCCC(=O)N[C@@H](C)C(=O)O | 2696 | 4247 | 4557 | – | – | – | – | – | – | – | – |
| COc1ccc2cc([C@H](C)C(=O)O)ccc2c1 [NAPROXEN] | – | – | – | – | 75 | 1 | – | – | – | 70 | – |
| CCCCC/C=C\C/C=C\CCCCCCCCCC(=O)NCC(=O)O | 609 | 2945 | 5738 | – | – | – | – | – | – | – | – |
| CCCCCCCC/C=C\CCCCCCCC(=O)N[C@@H](C)C(=O)O | 422 | 3637 | 4533 | – | – | – | – | – | – | – | – |
| CCCCC/C=C\C/C=C\C/C=C\C/C=C\CCCC(=O)N[C@H](C)C(=O)O | – | – | – | 12 | 269 | 104 | 1496 | 124 | – | 28224 | – |
| O=C1CCN(c2ccccc2)N1 | – | – | – | – | – | – | – | – | – | – | inactive |
| CCCCC/C=C\C/C=C\C/C=C\CCCCC(=O)NCC(=O)O | 6602 | 5435 | 5700 | 39 | 289 | 277 | 5040 | 127 | – | 80205 | – |
| CCCCC/C=C\C/C=C\C/C=C\C/C=C\CCCCCC(=O)NCC(=O)O | 3574 | 5131 | 5310 | – | – | – | – | – | – | – | – |
| CCCCCCCC/C=C\CCCCCCCC(=O)NCC(=O)O [OLEOYL GLYCINE] | 425 | 5172 | 5557 | – | – | – | – | – | – | – | – |
| CCCCC/C=C\C/C=C\C/C=C\C/C=C\CCCC(=O)N[C@@H](C)C(=O)O | 2110 | 4781 | 4735 | 9 | 652 | 62 | 2345 | 241 | – | 41059 | – |
| CCCCCCCCCCCCCCCC(=O)N[C@H](C)C(=O)O | – | – | – | 1 | 319 | 9 | 281 | 256 | – | 3079 | – |
| CCCCC/C=C\C/C=C\CCCCCCCC(=O)N[C@@H](C)C(=O)O | 621 | 3955 | 4233 | – | – | – | – | – | – | – | – |
